These results are taken from ChEMBL document CHEMBL4715840, “Antibacterial activity of lipo-α/sulfono-γ-AA hybrid peptides” (Eur J Med Chem, 2020).

The test system of series [1] is Staphylococcus aureus. As to the kind of experiment: Antibacterial activity against methicillin-resistant Staphylococcus aureus ATCC 33591 incubated for 12 to 16 hrs by microtiter method. In kind it is functional. To be noted: time 12-16 hrs. The gist of the method: (§1)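 Single colony grown overnight at 37 °C in TSB, diluted 100-fold and grown to mid-log phase. Equal volumes of cell suspension and peptide serial dilutions in TSB were combined and incubated 37 °C for 12-16 h. Growth read as absorbance at 600 nm. MIC taken as the lowest concentration inhibiting growth. Three repeats, each in duplicate.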

Series [2] relates to Staphylococcus epidermidis. Put plainly: Antibacterial activity against methicillin-resistant Staphylococcus epidermidis RP62A incubated for 12 to 16 hrs by microtiter method. It counts as functional. The note with it: time 12-16 hrs. An outline of the steps: as §1
Series [3] concerns Enterococcus faecalis. Put plainly: Antibacterial activity against Enterococcus faecalis ATCC 700802 incubated for 12 to 16 hrs by microtiter method. In kind it is functional. The note with it: time 12-16 hrs. An outline of the steps:
(§2)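 Single colonies grown overnight in TSB at 37 °C, diluted 100-fold and grown to mid-log phase. Equal volumes of bacterial suspension and peptide dilutions in TSB mixed and incubated 37 °C for 12-16 h. Growth read as absorbance at 600 nm. MIC taken as lowest concentration inhibiting growth. Three repeats, duplicates each.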

The test system of series [4] is Escherichia coli. As to the kind of experiment: Antibacterial activity against Escherichia coli ATCC 25922 incubated for 12 to 16 hrs by microtiter method. In kind it is functional. To be noted: time 12-16 hrs. An outline of the steps:
as §2

Series [5] relates to Pseudomonas aeruginosa. Put plainly: Antibacterial activity against Pseudomonas aeruginosa ATCC 27853 incubated for 12 to 16 hrs by microtiter method. It counts as functional. To be noted: time 12-16 hrs. An outline of the steps:
as §2

Series [6] in a line: Hemolytic activity against RBC (unknown origin). In kind it is ADME, cell-based, Erythrocyte. To be noted: red blood cells (erythrocytes).
Series [7] is described as follows: Selectivity index, ratio of HC50 for human RBC to MIC for methicillin-resistant Staphylococcus aureus ATCC 33591. It counts as toxicity. To be noted: human red blood cells, read-out: Selectivity Index.
In series [8] the test system is Staphylococcus aureus. As to the kind of experiment: Bactericidal activity against methicillin-resistant Staphylococcus aureus ATCC 33591 at 50 ug/ml measured after 10 mins by time-kill assay. In kind it is functional, organism-based. An outline of the steps: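 Cells grown in TSB at 37 °C to mid-log phase, diluted to 1 × 10^6 CFU/mL, then exposed to peptide at 12.5, 25 or 50 µg/mL for 10 min, 30 min, 1 h and 2 h. Samples diluted 102 to 104-fold and plated. Colonies counted after overnight growth at 37 °C and plotted against exposure time.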

Series [9] relates to Escherichia coli. As to the kind of experiment: Bactericidal activity against Escherichia coli ATCC 25922 at 25 to 50 ug/ml measured after 60 mins by time-kill assay. It counts as functional, organism-based. To be noted: dose 25-50 µg/ml. The gist of the method: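 Mid-log TSB cultures at 37 °C diluted to 1 × 10^6 CFU/mL and exposed to 12.5, 25 or 50 µg/mL peptide for 10 min, 30 min, 1 h and 2 h. Aliquots diluted 102 to 104-fold and plated. Colonies counted after overnight incubation at 37 °C and plotted against exposure time.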

For series [10], the system named is Cell membrane. As to the kind of experiment: Induction of membrane disruption in methicillin-resistant Staphylococcus aureus ATCC 33591 at 250 ug/ml measured for 30 mins by DiSC35 dye based fluorescence assay. In kind it is subcellular. To be noted: dose 250.0 µg/ml. An outline of the steps:
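Mid-log cells washed with 5 mM HEPES and 5 mM glucose. Resuspended at 10^8 CFU/mL in 5 mM glucose, 5 mM HEPES and 100 mM KCl mixed 1:1:1, with 2 µM DiSC3(5), at 37 °C. Fluorescence (ex 622, em 670 nm) followed for 30 min. Peptide at 250 µg/mL added once the minimum was reached, about 20 min. Untreated culture as negative control. At least three repeats in duplicate.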

Series [11] relates to Cell membrane. Put plainly: Induction of membrane disruption in Escherichia coli at 250 ug/ml measured for 30 mins by DiSC35 dye based fluorescence assay. To be noted: dose 250.0 µg/ml. It counts as subcellular.
Series [12] concerns Cell membrane. As to the kind of experiment: Induction of membrane disruption in methicillin-resistant Staphylococcus aureus ATCC 33591 at 6 ug/ml measured after 2 hrs by DAPI/propidium iodide staining based fluorescence microscopic analysis. To be noted: dose 6.0 µg/ml. In kind it is subcellular. An outline of the steps: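 Mid-log cells exposed to peptide at 37 °C for 2 h. Methods give 10 µg/mL; the legend gives 6 µg/mL. Cells pelleted at 5000g for 15 min and washed in PBS. Stained with PI (5 µg/mL), washed three times in PBS, then stained with DAPI (10 µg/mL), each stain 15 min on ice in the dark. Imaged with a 100X oil objective. Untreated cells as control.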

For series [13], the system named is Cell membrane. Put plainly: Induction of membrane disruption in Escherichia coli at 6 ug/ml measured after 2 hrs by DAPI/propidium iodide staining based fluorescence microscopic analysis. To be noted: dose 6.0 µg/ml. An outline of the steps:
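Mid-log bacteria exposed to peptide for 2 h at 37 °C, then centrifuged at 5000g for 15 min and washed with PBS. Stained with PI (5 µg/mL), washed three times in PBS, then stained with DAPI (10 µg/mL), each stain 15 min on ice in the dark. Viewed by fluorescence microscopy with a 100X oil objective.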

Converted amounts (≈) assume the structure as drawn. The source made the active and inactive calls. The calls are words filed in the database; no cut-off is given here.

What is called MIC is the lowest concentration that inhibits growth of the organism. What is called HC50 is the concentration giving 50% haemolysis. Read a low HC50 as stronger haemolysis.

Take `CCCCCCCCCCCC(=O)N[C@@H](CCCCN)C(=O)N[C@@H](CCCCN)CN(CC(N)=O)S(=O)(=O)Cc1ccccc1`: the MIC in series [1] is 20 µg/mL (≈ 30.6 µM); in series [2], 20 µg/mL (≈ 30.6 µM); in series [3], over 50 µg/mL; in series [4], 5 µg/mL (≈ 7.66 µM); in series [5], 8 µg/mL (≈ 12.3 µM).

In the case of `CCCCCCCCCCCCCCCC(=O)N[C@@H](CCCCN)C(=O)N[C@@H](CCCCN)CN(CC(N)=O)S(=O)(=O)Cc1ccccc1`, the minimal inhibitory concentration (MIC) is 5 µg/mL (≈ 7.05 µM) in series [1]; 5 µg/mL (≈ 7.05 µM) in series [2]; 5 µg/mL (≈ 7.05 µM) in series [3]; 5 µg/mL (≈ 7.05 µM) in [4]; 20 µg/mL (≈ 28.2 µM) in series [5].

For `CCCCCCCCCCCCCCCC(=O)N[C@@H](CCCCN)C(=O)N[C@@H](CCCCN)CN(CC(=O)N[C@@H](CCCCN)CN(CC(N)=O)S(=O)(=O)Cc1ccccc1)S(=O)(=O)Cc1ccccc1`, the MIC stood at 2 µg/mL (≈ 1.93 µM) in series [1]; 5 µg/mL (≈ 4.83 µM) in [2]; 5 µg/mL (≈ 4.83 µM) in [3]; 8 µg/mL (≈ 7.73 µM) in series [4]; 8 µg/mL (≈ 7.73 µM) in series [5]. This compound yielded an HC50 in series [6] of 50 µg/mL. For the same compound, the selectivity ratio in [7] is 25.

For the compound `CCCCCCCCCCCCCCCCNC(=O)CN(C[C@H](CCCCN)NC(=O)[C@@H](N)CCCCN)S(=O)(=O)Cc1ccccc1`, the MIC was 5 µg/mL (≈ 7.19 µM) in series [1]; 20 µg/mL (≈ 28.8 µM) in series [2]; 5 µg/mL (≈ 7.19 µM) in series [3]; 5 µg/mL (≈ 7.19 µM) in series [4]; over 50 µg/mL in series [5].

For `CCCCCCCCCC(=O)N[C@@H](CCCCN)C(=O)N[C@@H](CCCCN)CN(CC(N)=O)S(=O)(=O)Cc1ccccc1`, the MIC in series [1], in series [2], in series [3], in series [4] and in series [5] was over 50 µg/mL throughout.

As to `CCCCCCCCCCCCCCCC(=O)N[C@@H](CCCCN)CN(CC(N)=O)S(=O)(=O)Cc1ccccc1`, the MIC in series [1] is 5 µg/mL (≈ 8.61 µM); in series [2] it was 8 µg/mL (≈ 13.8 µM); in series [3], 5 µg/mL (≈ 8.61 µM); in series [4], over 50 µg/mL; in series [5], over 50 µg/mL.

Consider `CCCCCCCCCCCCCCCCCC(=O)N[C@@H](CCCCN)C(=O)N[C@@H](CCCCN)CN(CC(N)=O)S(=O)(=O)Cc1ccccc1`, for which the MIC in series [1] is 2 µg/mL (≈ 2.71 µM); in series [2], 20 µg/mL (≈ 27.1 µM); in series [3], 5 µg/mL (≈ 6.78 µM); in series [4], over 50 µg/mL; in [5], over 50 µg/mL.

Regarding `CCCCCCCCCCCCCC(=O)N[C@@H](CCCCN)C(=O)N[C@@H](CCCCN)CN(CC(N)=O)S(=O)(=O)Cc1ccccc1`, the MIC in series [1] is 5 µg/mL (≈ 7.34 µM); in series [2], 5 µg/mL (≈ 7.34 µM); in series [3] it was 5 µg/mL (≈ 7.34 µM); in [4], 2 µg/mL (≈ 2.94 µM); in series [5], 5 µg/mL (≈ 7.34 µM). In series [6], this compound came in with an HC50 of 125 µg/mL. Further, in [7], the selectivity ratio stood at 25. Moreover, the outcome in [8], in [9], in series [10], in [11], in series [12] and in series [13] was Active.

On to `CCCCCCCCCCCCCCCCNC(=O)CN(C[C@@H](N)CCCCN)S(=O)(=O)Cc1ccccc1`, for which the MIC is 5 µg/mL (≈ 8.82 µM) in [1]; 20 µg/mL (≈ 35.3 µM) in [2]; 5 µg/mL (≈ 8.82 µM) in series [3]; 5 µg/mL (≈ 8.82 µM) in series [4]; over 50 µg/mL in series [5].

Turning to `CCCCCCCCCCCCCCCC(=O)N[C@@H](CCCCN)CN(CC(=O)N[C@@H](CCCCN)CN(CC(N)=O)S(=O)(=O)Cc1ccccc1)S(=O)(=O)Cc1ccccc1`, the MIC is 8 µg/mL (≈ 8.83 µM) in series [1]; 20 µg/mL (≈ 22.1 µM) in series [2]; 8 µg/mL (≈ 8.83 µM) in series [3]; over 50 µg/mL in series [4]; over 50 µg/mL in series [5].

For `CCCCCCCCCCCCCC(=O)N[C@@H](CCCCN)C(=O)N[C@@H](CCCCN)CN(CC(=O)N[C@@H](CCCCN)CN(CC(N)=O)S(=O)(=O)Cc1ccccc1)S(=O)(=O)Cc1ccccc1`, the minimum inhibitory concentration (MIC) in series [1] turned out to be 2 µg/mL (≈ 1.99 µM); in series [2] it was 5 µg/mL (≈ 4.97 µM); in series [3] it was 8 µg/mL (≈ 7.95 µM); in [4], 5 µg/mL (≈ 4.97 µM); in series [5], 5 µg/mL (≈ 4.97 µM). In series [6], the HC50 worked out at 100 µg/mL. Moreover, the selectivity ratio in [7] is 50.
